{"source": "ChEMBL document CHEMBL4689842", "about": "“EUbOPEN Chemogenomics Library wave 1” (2021)", "test_system": "Fibroblast", "assay": "Multiplex assay against human fibroblast", "assay_type": "toxicity, cell-based", "how_it_was_run": "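On a CQ1 microscope at 37°C and 5% CO2, live cells were imaged after compound addition. They had been stained at seeding with Hoechst33342, BioTracker Green Microtubule Cytoskeleton Dye, MitoTracker Red and Annexin V Alexa Fluor 680. CellPathfinder machine-learning gating assigned cells to Hoechst high-intensity objects or normal cells, normal cells to healthy, pyknosed or fragmented nuclei, and pyknosed cells to mitotic or apoptotic. Tubulin, mitochondrial-mass and membrane-permeability phenotypes are per cents of healthy-nucleus cells.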", "key": {"[1]": {"conditions": "12 h, 1 µM, compound concentration 1 uM, replicate 1"}, "[2]": {"conditions": "12 h, 1 µM, compound concentration 1 uM, replicate 2"}, "[3]": {"conditions": "12 h, 10 µM, compound concentration 10 uM, replicate 1"}, "[4]": {"conditions": "12 h, 10 µM, compound concentration 10 uM, replicate 2"}, "[5]": {"conditions": "24 h, 1 µM, compound concentration 1 uM, replicate 1"}, "[6]": {"conditions": "24 h, 1 µM, compound concentration 1 uM, replicate 2"}, "[7]": {"conditions": "24 h, 10 µM, compound concentration 10 uM, replicate 1"}, "[8]": {"conditions": "24 h, 10 µM, compound concentration 10 uM, replicate 2"}}, "data": [{"molecule": "NC(=O)c1cccc(-c2cc(Nc3ccc(OC(F)(F)F)cc3)ncn2)c1", "values": [{"measurement": "Population Apoptotic (%)", "setting": "[1]", "value": 80, "unit": "%"}, {"measurement": "Population Fragmented Nuclei (%)", "setting": "[1]", "value": 30, "unit": "%"}, {"measurement": "Population Healthy Nuclei (%)", "setting": "[1]", "value": 53, "unit": "%"}, {"measurement": "Population Hoechst High Intensity Objects (%)", "setting": "[1]", "value": 10, "unit": "%"}, {"measurement": "Population Membrane Permeable-Phenotype (%)", "setting": "[1]", "value": 5, "unit": "%"}, {"measurement": "Population Mitochondria Different-Phenotype (%)", "setting": "[1]", "value": 6, "unit": "%"}, {"measurement": "Population Mitotic Cells (%)", "setting": "[1]", "value": 20, "unit": "%"}, {"measurement": "Population Normal (%)", "setting": "[1]", "value": 89, "unit": "%"}, {"measurement": "Population Pyknosed Nuclei (%)", "setting": "[1]", "value": 16, "unit": "%"}, {"measurement": "Population Tubulin-Different-Phenotype (%)", "setting": "[1]", "value": 5, "unit": "%"}, {"measurement": "Total Cell Count", "setting": "[1]", "value": 205}, {"measurement": "Population Apoptotic (%)", "setting": "[2]", "value": 20, "unit": "%"}, {"measurement": "Population Fragmented Nuclei (%)", "setting": "[2]", "value": 42, "unit": "%"}, {"measurement": "Population Healthy Nuclei (%)", "setting": "[2]", "value": 48, "unit": "%"}, {"measurement": "Population Hoechst High Intensity Objects (%)", "setting": "[2]", "value": 39, "unit": "%"}, {"measurement": "Population Membrane Permeable-Phenotype (%)", "setting": "[2]", "value": 11, "unit": "%"}, {"measurement": "Population Mitochondria Different-Phenotype (%)", "setting": "[2]", "value": 23, "unit": "%"}, {"measurement": "Population Mitotic Cells (%)", "setting": "[2]", "value": 80, "unit": "%"}, {"measurement": "Population Normal (%)", "setting": "[2]", "value": 60, "unit": "%"}, {"measurement": "Population Pyknosed Nuclei (%)", "setting": "[2]", "value": 9, "unit": "%"}, {"measurement": "Population Tubulin-Different-Phenotype (%)", "setting": "[2]", "value": 3, "unit": "%"}, {"measurement": "Total Cell Count", "setting": "[2]", "value": 89}, {"measurement": "Population Apoptotic (%)", "setting": "[3]", "value": 69, "unit": "%"}, {"measurement": "Population Fragmented Nuclei (%)", "setting": "[3]", "value": 20, "unit": "%"}, {"measurement": "Population Healthy Nuclei (%)", "setting": "[3]", "value": 61, "unit": "%"}, {"measurement": "Population Hoechst High Intensity Objects (%)", "setting": "[3]", "value": 7, "unit": "%"}, {"measurement": "Population Membrane Permeable-Phenotype (%)", "setting": "[3]", "value": 7, "unit": "%"}, {"measurement": "Population Mitochondria Different-Phenotype (%)", "setting": "[3]", "value": 3, "unit": "%"}, {"measurement": "Population Mitotic Cells (%)", "setting": "[3]", "value": 30, "unit": "%"}, {"measurement": "Population Normal (%)", "setting": "[3]", "value": 92, "unit": "%"}, {"measurement": "Population Pyknosed Nuclei (%)", "setting": "[3]", "value": 18, "unit": "%"}, {"measurement": "Population Tubulin-Different-Phenotype (%)", "setting": "[3]", "value": 6, "unit": "%"}, {"measurement": "Total Cell Count", "setting": "[3]", "value": 231}, {"measurement": "Population Apoptotic (%)", "setting": "[4]", "value": 60, "unit": "%"}, {"measurement": "Population Fragmented Nuclei (%)", "setting": "[4]", "value": 50, "unit": "%"}, {"measurement": "Population Healthy Nuclei (%)", "setting": "[4]", "value": 23, "unit": "%"}, {"measurement": "Population Hoechst High Intensity Objects (%)", "setting": "[4]", "value": 39, "unit": "%"}, {"measurement": "Population Membrane Permeable-Phenotype (%)", "setting": "[4]", "value": 0, "unit": "%"}, {"measurement": "Population Mitochondria Different-Phenotype (%)", "setting": "[4]", "value": 44, "unit": "%"}, {"measurement": "Population Mitotic Cells (%)", "setting": "[4]", "value": 40, "unit": "%"}, {"measurement": "Population Normal (%)", "setting": "[4]", "value": 60, "unit": "%"}, {"measurement": "Population Pyknosed Nuclei (%)", "setting": "[4]", "value": 26, "unit": "%"}, {"measurement": "Population Tubulin-Different-Phenotype (%)", "setting": "[4]", "value": 33, "unit": "%"}, {"measurement": "Total Cell Count", "setting": "[4]", "value": 63}, {"measurement": "Population Apoptotic (%)", "setting": "[5]", "value": 60, "unit": "%"}, {"measurement": "Population Fragmented Nuclei (%)", "setting": "[5]", "value": 26, "unit": "%"}, {"measurement": "Population Healthy Nuclei (%)", "setting": "[5]", "value": 59, "unit": "%"}, {"measurement": "Population Hoechst High Intensity Objects (%)", "setting": "[5]", "value": 12, "unit": "%"}, {"measurement": "Population Membrane Permeable-Phenotype (%)", "setting": "[5]", "value": 6, "unit": "%"}, {"measurement": "Population Mitochondria Different-Phenotype (%)", "setting": "[5]", "value": 7, "unit": "%"}, {"measurement": "Population Mitotic Cells (%)", "setting": "[5]", "value": 39, "unit": "%"}, {"measurement": "Population Normal (%)", "setting": "[5]", "value": 87, "unit": "%"}, {"measurement": "Population Pyknosed Nuclei (%)", "setting": "[5]", "value": 13, "unit": "%"}, {"measurement": "Population Tubulin-Different-Phenotype (%)", "setting": "[5]", "value": 11, "unit": "%"}, {"measurement": "Total Cell Count", "setting": "[5]", "value": 194}, {"measurement": "Population Apoptotic (%)", "setting": "[6]", "value": 50, "unit": "%"}, {"measurement": "Population Fragmented Nuclei (%)", "setting": "[6]", "value": 46, "unit": "%"}, {"measurement": "Population Healthy Nuclei (%)", "setting": "[6]", "value": 46, "unit": "%"}, {"measurement": "Population Hoechst High Intensity Objects (%)", "setting": "[6]", "value": 26, "unit": "%"}, {"measurement": "Population Membrane Permeable-Phenotype (%)", "setting": "[6]", "value": 12, "unit": "%"}, {"measurement": "Population Mitochondria Different-Phenotype (%)", "setting": "[6]", "value": 16, "unit": "%"}, {"measurement": "Population Mitotic Cells (%)", "setting": "[6]", "value": 50, "unit": "%"}, {"measurement": "Population Normal (%)", "setting": "[6]", "value": 73, "unit": "%"}, {"measurement": "Population Pyknosed Nuclei (%)", "setting": "[6]", "value": 6, "unit": "%"}, {"measurement": "Population Tubulin-Different-Phenotype (%)", "setting": "[6]", "value": 12, "unit": "%"}, {"measurement": "Total Cell Count", "setting": "[6]", "value": 90}, {"measurement": "Population Apoptotic (%)", "setting": "[7]", "value": 55, "unit": "%"}, {"measurement": "Population Fragmented Nuclei (%)", "setting": "[7]", "value": 26, "unit": "%"}, {"measurement": "Population Healthy Nuclei (%)", "setting": "[7]", "value": 53, "unit": "%"}, {"measurement": "Population Hoechst High Intensity Objects (%)", "setting": "[7]", "value": 5, "unit": "%"}, {"measurement": "Population Membrane Permeable-Phenotype (%)", "setting": "[7]", "value": 5, "unit": "%"}, {"measurement": "Population Mitochondria Different-Phenotype (%)", "setting": "[7]", "value": 5, "unit": "%"}, {"measurement": "Population Mitotic Cells (%)", "setting": "[7]", "value": 44, "unit": "%"}, {"measurement": "Population Normal (%)", "setting": "[7]", "value": 94, "unit": "%"}, {"measurement": "Population Pyknosed Nuclei (%)", "setting": "[7]", "value": 19, "unit": "%"}, {"measurement": "Population Tubulin-Different-Phenotype (%)", "setting": "[7]", "value": 11, "unit": "%"}, {"measurement": "Total Cell Count", "setting": "[7]", "value": 237}, {"measurement": "Population Apoptotic (%)", "setting": "[8]", "value": 40, "unit": "%"}, {"measurement": "Population Fragmented Nuclei (%)", "setting": "[8]", "value": 50, "unit": "%"}, {"measurement": "Population Healthy Nuclei (%)", "setting": "[8]", "value": 39, "unit": "%"}, {"measurement": "Population Hoechst High Intensity Objects (%)", "setting": "[8]", "value": 31, "unit": "%"}, {"measurement": "Population Membrane Permeable-Phenotype (%)", "setting": "[8]", "value": 21, "unit": "%"}, {"measurement": "Population Mitochondria Different-Phenotype (%)", "setting": "[8]", "value": 31, "unit": "%"}, {"measurement": "Population Mitotic Cells (%)", "setting": "[8]", "value": 60, "unit": "%"}, {"measurement": "Population Normal (%)", "setting": "[8]", "value": 68, "unit": "%"}, {"measurement": "Population Pyknosed Nuclei (%)", "setting": "[8]", "value": 10, "unit": "%"}, {"measurement": "Population Tubulin-Different-Phenotype (%)", "setting": "[8]", "value": 57, "unit": "%"}, {"measurement": "Total Cell Count", "setting": "[8]", "value": 70}]}]}
